Xi reactivation: reactivates the inactive X chromosome in mouse fibroblasts; XiGFP mouse fibroblasts, % GFP-positive cells imaging, 3 d; cells co-treated with 5-aza-dC sensitizer; scaled so ellipticine positive control = 100%; 0.055% of 360,000 active; activation, % at 7.58 µM;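 active means mean normalized replicate activation at least 10% and every replicate at or above 10%; inconclusive means only one of the two criteria met; inactive means mean below 10% and not all replicates reach 10%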;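 further: 0% = median of on-plate neutral control wells and 100% = ellipticine 6 µM median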
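System: 68-5-11 XiGFP fibroblast line; Timing: 3 days compound exposure; Compound dosing: one concentration, pinned; Benchmarks: positive control ellipticine, 6 µM final; Buffer or medium: DMEM containing 5-aza-dC.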
TROY NFkB inh: TROY signaling inhibition. Q293 LMP1-TROYcd NF-kB luciferase reporter, 4 h. inhibition, % at 10 µM. 0.98% of 360,000 active. AID 1347056;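 active means compounds whose plate-normalised and pattern-corrected inhibition of the luciferase reporter signal at the single screening dose is 50% or more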
TWEAK Fn14 block: inhibitors of TWEAK-Fn14 interaction signaling; inhibition, % at 10 µM; TWEAK-stimulated Fn14 reporter cells, luciferase luminescence, 8 h; 2% of 360,000 active; AID 1159606; in the data active means inhibition above about 50%
LGR2 inh: inhibitors of bursicon-induced Drosophila LGR2 receptor cAMP signaling; HEK293 LGR2, CRE-luciferase, bursicon-stimulated, 4 h; inhibition, % at 9.99 µM; 0.35% of 380,000 active; AID 720647;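 active means drop in luminescence signal, shown as inhibition above about 50% in the replicate tests, limit read from the data, passing the limit was not always enough; inconclusive means probably only some replicates passing the limit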;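 further: agonist challenge used bursicon conditioned medium at about half maximal strength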
EWS-Fli block: blocks EWS/Fli oncoprotein-driven transcription; 0.67% of 350,000 active; inhibition, % at 12.6 µM; AID 651661; A673 NR0B1-luciferase reporter, viability-normalised;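 active means mean inhibition of at least 50% after viability correction, with every replicate also passing that limit; inconclusive means mean reaches 50% but only one of two replicates passes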;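 further: firefly luciferase signal divided by Alamar Blue viability fluorescence both relative to DMSO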
FN deposit inh: fibronectin deposition inhibition | inhibition, % at 12.6 µM | AH1F fibroblasts, Alexa488-fibronectin deposition fluorescence, overnight | 0.086% of 350,000 active;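 active means mean inhibition across replicates of 30% or more, regardless of how many single replicates reach that level; inconclusive means mean under 30% yet at least half of replicates reach 30%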;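 further: positive control wells lacked labelled fibronectin entirely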
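test system = AH1F fibroblasts assembling fluorescent fibronectin matrix | quantity = 10000 AH1F cells per well | buffer or medium = DMEM plus 2% serum, read in PBS | doses = single dose, pinned | incubation = 1 h cell attachment, overnight exposure to compound and label | detection = fluorescence at 485 nm excitation, 525 nm emission | read-out basis = inhibition from reduced deposited-fibronectin fluorescence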
Starred values were filed as active, the others as inactive; ? = inconclusive; / = no result shown. Rows were chosen to be rich in hits. Some 2.3% of all compounds tested hit in one or more screens of this group.

SMILES	Xi reactivation	TROY NFkB inh	TWEAK Fn14 block	LGR2 inh	EWS-Fli block	FN deposit inh
COc1cccc(/C=N/Nc2ncnc3scc(-c4ccccc4)c23)c1O	1	44	63*	23	/	3
C[C@@H]1CN([C@H](C)CO)C(=O)c2cc(NS(=O)(=O)c3ccccc3)ccc2O[C@@H]1CN(C)S(C)(=O)=O	0	/	/	13	-9	/
COC(=O)[C@]12CCCCC=C1N(Cc1cccc3ccccc13)C(=O)[C@H](CC(=O)NCCC(C)C)C2	0	29	21	64*	-7	-2
Cc1ccc(C(=O)Nc2cccc3ccccc23)cc1	0	-29	-22	-9	-61	3
O=C(c1ccccc1)N1CC[C@@H]2[C@H]1c1cc(-c3ccccc3F)ccc1N[C@@H]2CO	0	/	/	-12	1	7
C=C(CCC(=O)c1ccccc1)C(=O)c1ccccc1	1	-34	57*	/	13	-1
O=C(CNC(=O)/C(=C\c1ccccc1)NC(=O)c1ccc(Br)cc1)OCc1ccccc1	/	/	73*	/	/	/
COc1ccc2nc(SCC(=O)O)nc(C)c2c1	/	-5	-4	/	/	2
Cc1sc(NC(=O)CCCC(=O)O)c(C(N)=O)c1-c1ccccc1	0	-4	53*	27	54*	/
Cc1cc(NC(=O)Nc2ccccc2F)ccc1Br	0	2	0	-81	-93	39*
CN1/C(=C\C=O)C(C)(C)c2ccccc21	0	-9	6	-5	4	-1
O=C(Nc1nc(-c2ccc(Cl)cc2)cs1)NC1CCCCC1	2	58*	68*	5	/	5
CCC(=O)N1CCN(c2ccc(NC(=O)c3ccc([N+](=O)[O-])o3)cc2)CC1	0	-15	-1	5	54*	16
C[C@@H]1CCCCO[C@@H](CN(C)C(=O)Nc2ccc3c(c2)OCO3)[C@@H](C)CN([C@H](C)CO)C(=O)c2cc(NC(=O)Cc3ccccc3)ccc2O1	-1	/	/	12	-6	/
OC(c1ccccc1)(c1ccccc1)C1CCN(CCCOc2cccc(C(F)(F)F)c2)CC1	0	/	/	106*	4	8
C[C@H]1CN([C@@H](C)CO)C(=O)c2cccc(NC(=O)Nc3ccc4c(c3)OCO4)c2O[C@@H]1CN(C)Cc1ccc(Cl)c(Cl)c1	0	/	/	-8	-9	/
COc1ccccc1-c1ccc2c(c1)[C@@H]1[C@@H](CCN1S(=O)(=O)c1cn(C)cn1)[C@@H](CO)N2	0	/	/	-47	-21	-4
CC1(c2nnnn2-c2ccc3c(c2)OCCO3)CCC(=O)N1C1CCN(Cc2ccccc2)CC1 (stereo unspecified)	0	50	80*	8	13	5
O=C(NC(=S)Nc1cc(C(F)(F)F)ccc1Cl)c1ccccc1	/	-55	-16	/	/	/
Cc1noc(C)c1S(=O)(=O)N(C)C[C@H]1Oc2ccc(NC(=O)Nc3ccc4c(c3)OCO4)cc2CC(=O)N([C@@H](C)CO)C[C@@H]1C	0	/	/	-8	-9	/
C[C@@H]1CN([C@H](C)CO)C(=O)Cc2cc(NS(=O)(=O)c3ccc(F)cc3)ccc2O[C@@H]1CN(C)C(=O)Nc1ccccc1	0	/	/	-3	7	/
Cc1cc(NC(=O)c2cccs2)ncc1NC(=O)C(C)(C)C	0	51*	47	20	-2	-6
C[C@@H]1CCCCO[C@@H](CN(C)C(=O)Nc2ccc(F)cc2)[C@@H](C)CN([C@H](C)CO)C(=O)c2cc(NC(=O)Nc3ccc(F)cc3)ccc2O1	0	/	/	11	1	1
CCC(C)Nc1ccc(NC(C)CC)cc1 (stereo unspecified)	/	39	69*	/	/	/
CCOc1nc(N2CCCCC2)nc(-n2cc(-c3ccccc3)nn2)n1	/	/	72*	-17	/	/
SMILES	Xi reactivation	TROY NFkB inh	TWEAK Fn14 block	LGR2 inh	EWS-Fli block	FN deposit inh
COc1ccc(NC(=O)c2ccccc2)cc1NS(=O)(=O)c1ccc(F)cc1	0	3	-12	3	/	-3
O=C1Nc2ccccc2N(O)N1c1cc(-c2ccccc2Cl)no1	/	1	55*	/	/	0
O=C(/C=C/Nc1ccc(F)cc1Br)c1ccccc1	0	77*	90*	94*	/	-5
CS(=O)(=O)N1C[C@@H]2C(c3ccc(-c4ccc(F)cc4)cc3)[C@H](C1)N2CC1CC1 (stereo partly specified)	0	/	/	/	/	7
CC1OC2CC(=O)OC2C2=C1C(=O)c1c(O)cccc1C2=O (stereo unspecified)	/	57*	107*	100*	50	/
O=c1c(O)c(-c2ccccc2)oc2cc(O)cc(O)c12	/	-18	55*	-24	-18	/
C/C(=N/NC(=O)c1cc(C2CC2)[nH]n1)c1cccs1	/	2	89*	/	/	6
CCc1ccc(S(=O)(=O)/N=C2\C=C(NS(=O)(=O)c3ccccc3)C(=O)c3ccccc32)cc1	0	-22	-6	2	-107	-9
C[C@@H]1CCCCO[C@H](CN(C)CC2CCCCC2)[C@H](C)CN([C@@H](C)CO)C(=O)c2cc(NC(=O)Nc3ccc(F)cc3)ccc2O1	0	/	/	16	58*	/
Brc1cccc(CSc2nnc(-c3ccncc3)o2)c1	0	24	62*	34	-16	-3
O=C(CSc1nc2ccccc2o1)N/N=C/c1ccccc1	0	-39	-22	-33	/	3
CN(Cc1ccco1)c1ncnc2ccc(-c3ccc4c(c3)OCO4)cc12	0	-28	3	/	3	1
C[C@@H]1CCCCO[C@@H](CN(C)Cc2ccc3c(c2)OCO3)[C@H](C)CN([C@H](C)CO)C(=O)c2cc(NC(=O)Nc3cccc4ccccc34)ccc2O1	0	/	/	3	71*	/
O=C(COC(=O)c1c2c(nc3ccccc13)/C(=C/c1ccco1)CC2)NC1CCCC1	0	-2	19	-10	/	7
Cc1noc(C)c1NC(=O)Nc1ccc2c(c1)C(=O)N([C@@H](C)CO)C[C@@H](C)[C@H](CN(C)C(=O)Nc1ccc(F)cc1)OCCCC[C@@H](C)O2	0	/	/	11	-14	-7
CCOc1cc(/C=N/NC(=O)c2ccc(CN3CCOCC3)cc2)ccc1OCc1ccccc1	0	51*	70*	42	/	/
Cc1ccc(N=C2NC(=O)CS2)c(C)c1	/	/	101*	/	/	/
O=C(C[C@H]1CC[C@H](NS(=O)(=O)c2ccccc2)[C@H](CO)O1)NCc1ccccc1F	0	/	/	-14	-21	/
CN1CCN(c2ccc3sc(-n4ccc5ccccc54)nc3c2)CC1	0	80*	65*	39	40	-5

High-throughput results as filed in PubChem BioAssay.
